# Bioassay records: PubChem, several laboratories
# Only some compounds are listed: those with a hit (about 5.3% of all), similar ones and a draw of the others.
# Beta cell apopt: beta cell apoptosis inhibition. 300,000 compounds, 0.8% hits. INS-1E cytokine-induced death, ATP luminescence, 48 h; percent of positive-control rescue, neutral wells zero. protection from apoptosis, % (no concentration beside the values);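 active = Every replicate reaches about 75%, or at least half do and their mean reaches it too, limit read from the data; inconclusive = At least half of replicates reach the limit but their mean does not; inactive = Under half of replicates reach the limit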;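 also: 0% = cytokine-treated negative control wells and 100% = positive control rescue; higher means more ATP so stronger rescue from cytokine killing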
# NALP3 yeast inh: NALP3 inhibition in yeast; Yeast reconstituted NLRP3/ASC/caspase-1, beta-gal luminescence, 24 h; inhibition, % at 10 µM; 330,000 compounds, 0.39% hits; AID 2825;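 active = inhibition of 50% or more; inactive = inhibition below 50%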;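 also: plate controls were induced DMSO wells for no effect and uninduced yeast grown without galactose for full effect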
# Calb FLC: C. albicans growth modulation with fluconazole | growth inhibition, % (test concentration not listed) | 300,000 compounds, 0.57% hits | C. albicans CaCi-2 (fluconazole-resistant clinical isolate) + fluconazole, Alamar Blue growth, 48 h;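 active = growth inhibition above about 58% in most replicates, limit read from the data, passing the limit was not always enough; inconclusive = exactly half the replicates above a set limit; inactive = most replicates below a set limit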;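 also: all wells also contain fluconazole at 8 µg/ml as a sub-toxic cotreatment; 0% = median of DMSO wells and 100% = median of geldanamycin control wells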
# T cruzi inh: T. cruzi replication inhibition; T. cruzi beta-gal in NIH3T3, luminescence, 90 h; inhibition, % (no concentration beside the values); 300,000 compounds, 1.4% hits;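 active = mean inhibition across valid replicates above about 55%, limit read from the data; inconclusive = mean below that limit but half or more replicates reach it; inactive = mean below it, under half of replicates reach it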;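 also: signal also drops with host cell toxicity which is not excluded here; 0% = plate median of DMSO wells and 100% = zero luminescence signal; higher percent means less beta-gal luminescence so fewer parasites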
#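 System – NIH/3T3 host cells with β-galactosidase reporter T. cruzi · Doses – single 50 nL compound addition per well in DMSO · Reagent – 5000 T. cruzi trypomastigotes/well · Medium – Low-serum DMEM with 2% FBS · Timing – ≥90 h infection period, 3 h prior cell attachment · Evaluation – parasite load inhibition, % · Technique – GalScreen luminescence, 60 min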
# Mdm2-MdmX inh: human Mdm2/MdmX binding inhibition. 330,000 compounds, 3% hits. inhibition, % at 8 µM. SaOS-2 split-luciferase Mdm2/MdmX complementation, luminescence. O15151+Q00987;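 active = inhibition of at least 50% at 8 µM in the primary screen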
# CSC inhib: blocks cancer stem cells; AID 2717; cancer stem cell-like cells viability, luminescence; 300,000 compounds, 1.1% hits; inhibition, % at 7.5 µM; in the data active = inhibition above about 75%; inconclusive = no clear call, values can overlap the other calls; tested in HMLE shEcad cells
# Active calls of the source: *; ? = inconclusive; · = no result given.
SMILES,Beta cell apopt,NALP3 yeast inh,Calb FLC,T cruzi inh,Mdm2-MdmX inh,CSC inhib
CCOC(=O)C(=O)NNc1ccc(F)cc1,4,29,0,45,-15,101*
Cc1ccc(S(=O)(=O)Nc2ccc(O)c3ccccc23)c(C)c1,96*,·,-16,1,·,31
O=C(NNC(=S)Nc1cccc(Cl)c1)c1ccccc1OC(F)F,-3,19,?,-10,-7,-25
O=C(COc1ccccc1C(=O)O)Nc1ccc(SC(F)F)cc1,-3,7,-2,-2,7,·
COc1cc(OC)cc(C(=O)NCCCCCCNC(=O)c2cc(OC)cc(OC)c2)c1,-1,7,·,·,11,·
COc1ccc(-c2oc(=O)c3cc(OC)c(OC)cc3c2/C=C/c2ccc([N+](=O)[O-])cc2)cc1,10,-2,·,·,-10,-12
O=C(Nc1cccc(NC(=O)c2ccc(Br)o2)n1)c1ccc(Br)o1,-6,4,0,14,11,-9
Cc1ncc(CN2CCCC(CCC(=O)NCc3ccccc3F)C2)s1 (configuration not stated),-10,10,-2,61*,-2,-15
O=c1c2cc(Br)ccc2nc(-c2ccccc2)n1O,1,21,100*,-15,23,12
Cc1ccc(CNC(=O)CCS(=O)(=O)c2cc(Br)cc3c2N(C(=O)C2CC2)CC3)o1,8,21,6,-3,5,9
O=C1CSC(=S)N1/N=C/c1ccc(O)c(O)c1O,-2,27,33,23,17,-5
CCn1nnnc1NC(=O)c1cc(Cl)c(OC)c(Cl)c1,-7,3,76*,·,-2,-6
COc1ccc(OC)c(NC(=O)C(=O)/C=C(\O)c2cc(OC)ccc2OC)c1,-3,9,104*,10,29,-4
CC(=NCCc1c(C)[nH]c2ccc(OCc3ccccc3)cc12)C1=C(O)CC(c2ccccc2)CC1=O (configuration not stated),-1,28,-7,58*,28,12
CCCCC(CC)CO (configuration not stated),·,12,·,·,8,·
C[C@H]1[C@H](C)CC[C@]2(C)CC[C@]3(C)C(=CC[C@@H]4[C@@]5(C)CC[C@@H](O)[C@](C)(C(=O)O)[C@@H]5CC[C@]43C)[C@H]12,-4,·,·,1,·,77*
Cc1cc(NC(=O)CCN2C(=O)C3C4CCC(C4)C3C2=O)cc(C)c1Br (configuration not stated),-19,10,-7,5,25,-22
O=C(c1cc([N+](=O)[O-])cc([N+](=O)[O-])c1)N(Cc1nnc(-c2ccccc2Cl)o1)C1CC1,16,20,15,75*,-18,29
COc1ccc(-n2c(C)c(C(=O)O)c3cc(OC)c4ccccc4c32)cc1,-4,5,3,-4,13,2
O=C(COc1cccc2ccccc12)N/N=C/c1ccccc1OCc1ccc(C(=O)O)cc1,-6,12,15,-18,-21,-12
CSc1ccc(/C=C/c2ccc3cccc(O)c3n2)cc1,16,28,3,33,-40,61
CCN=c1scc(-c2ccc3c(c2)NC(=O)CO3)n1N=C1CCCC1,3,7,93*,-11,22,0
CCC(C)Cn1c(C)nc2ccccc21 (configuration not stated),-2,-23,-2,-11,3,·
C=CCn1c2ccccc2c(=O)c2cc(C#Cc3ccccn3)ccc21,8,1,·,·,-28,76*
Cc1ccc(-c2cc(C(=O)Nc3ccc(S(=O)(=O)Nc4onc(C)c4C)cc3)[nH]n2)c(O)c1,-3,12,-9,4,4,1
SMILES,Beta cell apopt,NALP3 yeast inh,Calb FLC,T cruzi inh,Mdm2-MdmX inh,CSC inhib
CC(C)c1c(C(=O)N/N=C/c2ccc(OCc3ccccc3)cc2)nnn1-c1nonc1N,7,8,1,18,34,-1
COc1ccc(OC)c(-n2c(CN3CCC(C(N)=O)CC3)nc3ccccc3c2=O)c1,-1,6,117*,11,10,-5
CCc1ccc(C(=O)NNc2ccc(F)cc2)cc1,4,16,80*,·,-23,74
Cc1oc2c(c1C(=O)N1CCC(C)CC1)C(=O)c1ccccc1C2=O,110*,16,-5,37,39,?
COc1ccc(C(=O)/C=C/C(=O)N(CC(=O)NC2CCCCC2)Cc2cccs2)c(O)c1,39,22,-16,-19,30,76*
Cc1ccc(-c2[nH]ncc2/C=N/n2c(COc3ccccc3C)nc3ccccc3c2=O)cc1,93*,5,-20,20,30,-8
CCOC(=O)/C(=N\Nc1ccc(Cl)cc1)c1csc(Nc2ccccc2)n1,15,26,-20,65*,30,-7
Cc1ccccc1Cn1ccc(=NCc2ccccc2)cc1,103*,7,-21,31,25,0
CCn1cc([N+](=O)[O-])c(C(=O)Nc2ccn(Cc3ccccc3)n2)n1,-10,5,7,0,-4,-8
COc1ccc(C2CC(c3c(O)cc(C)oc3=O)=NCCS2)c(OC)c1 (configuration not stated),·,13,·,·,-18,80*
O=C(O)CCCN1C(=O)/C(=C\C(Cl)=C\c2ccccc2)SC1=S,-20,·,63,-12,·,79*
CCN(c1ccc2c(c1)OCO2)S(=O)(=O)c1cc(Br)cc2c1N(C(C)=O)CC2,·,-5,-11,63*,8,·
Cc1ccc(-c2n[nH]c3c2C(c2ccccc2)N(c2ccc(C(=O)O)cc2)C3=O)cc1 (configuration not stated),-3,-10,3,4,-1,-3
CN(CCCNC(=O)CCCOc1cc(=O)n(C)c2ccccc12)Cc1ccccc1,-5,11,116*,71*,50,-2
Oc1cc(NCc2ccc(Cl)cc2)cc2cccnc12,-1,9,·,·,47,·
COC(=O)CSc1nnc(NC(=O)C2CC(=O)N(c3ccc(F)cc3)C2)s1 (configuration not stated),0,-13,3,-11,-11,-7
Cc1ccc(S(=O)(=O)Nc2ccc3nc(C)sc3c2)cc1,25,22,4,-29,1,-13
Cc1ccc(-c2cc(C(F)F)n3ncc(C(=O)N4CCc5ccccc5C4)c3n2)cc1,3,11,45,58*,9,42
Cc1ccc2[nH]c3c(c2c1)CC/C(=C/c1ccccc1)C3=O,4,32,-7,17,-8,9
COCCn1c(SCc2ccc(OC)c(F)c2)nc2ccccc2c1=O,6,25,11,75*,14,-5
O[C@H]1c2ccccc2[C@H](Cc2cncs2)[C@@H]1Br,-8,-11,·,·,-10,-3
C(=N\NC1=Nc2cccc3cccc1c23)/c1ccccn1,·,·,94*,65*,·,·
O=C(Nc1ccccc1N1CCOCC1)c1ccc(S(=O)(=O)NCc2ccco2)cc1,1,3,108*,·,-8,-9
CCOC(=O)C1=C(c2ccccc2)N=c2s/c(=C\c3cc(OC)c(OC)c(OC)c3)c(=O)n2C1c1cccs1 (configuration not stated),-3,0,2,63*,7,-4
O=C(/C(=C(\[O-])c1ccccc1)[n+]1ccc2ccccc2c1)c1ccc([N+](=O)[O-])cc1,-2,2,4,1,-8,-5
